Assay: Toxicity liver stage against HepG2, at 10uM
Format: cell-based
Design: test concentration 10 uM, cell line HepG2-A16-CD81EGFP
Settings: human, HepG2-A16-CD81EGFP cells; read-out: INHIBITION
In short: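 Uninfected HepG2-A16-CD81EGFP cells, 3 × 10^3 per well, 1536-well, plated on prespotted compound at 10 μM final, parasite-free screening media added to match infected plates; puromycin 10 μM positive, DMSO 0.5% negative; run in parallel with 48 h PbLuc assay at 37 °C, 5% CO2; viability by CellTiter-Glo luminescence, normalized to controls.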

Structure (SMILES) | cytotoxicity at 10 µM [%]
O=C(Cc1c(F)cccc1Cl)Nc1cc(N2CCOCC2)ncn1 | 3.36
CC(=O)N1CCC2(CC1)CN(C(=O)C1CC1)c1ccc(F)cc12 | 2.05
CN1CCC2(CCN(C(=O)c3ccccc3)CC2)C1 | -2.36
O=C1CC(c2ccccc2)c2sc(C(=O)O)c(-c3ccccc3)c2N1 (configuration not stated) | -2.31
CN1CCc2nc3c(c(N)c2C1)CCCN3C | 11.3
Cc1cc(C)n(CCC(=O)N2CCCC(c3nc(C(C)C)no3)C2)n1 (configuration not stated) | 8.27
Cc1ccc2cnn(CCC(=O)Nc3nc(C)c(C)s3)c2c1 | 2.57
CN1CCCC(c2cccc(-c3ccccc3F)n2)C1 (configuration not stated) | 2.58
CC(C)c1nccn1CCC(=O)N1CCCCC1c1ccn[nH]1 (configuration not stated) | 6.16
Cn1nccc1C(=O)N1CCC(c2nnsc2S(C)(=O)=O)CC1 | -4.22
Cc1cc(-c2ccccc2C(=O)O)nc(C2CCCN(C)C2)n1 (configuration not stated) | -5.03
CCc1cc(O)nc(C2CCCN2C(=O)COC)n1 (configuration not stated) | -11.5
COCCC(=O)N1CCCC1c1csc(Nc2ccccn2)n1 (configuration not stated) | -13.2
NC(=O)CN1CCC(c2cc(C(F)(F)F)n3ccnc3n2)CC1 | -2.28
Cc1ccc2nc(C3CCCN(Cc4ccccc4)C3)nc(O)c2c1 (configuration not stated) | 6.67
COc1ccccc1-c1nc(C(=O)N(C)C)n2ccncc12 | 12.6
Cc1cc(NC(=O)N2CCC[C@@H]2CO)nn1-c1ccccc1Cl | -1.29
CC(C)c1noc(CCC(=O)N(CC2CCOC2)C2CC2)n1 (configuration not stated) | 8.01
CCN(CC(=O)N(C)C)C(=O)c1ccc(-c2nc(C)cs2)cc1 | 6.98
CC(Nc1nc2c(cnn2C)c(=O)[nH]1)c1ccccn1 (configuration not stated) | 13.3
CS(=O)(=O)N1CCC(C(=O)N2CCOc3ccccc32)CC1 | -0.595

Structure (SMILES) | cytotoxicity at 10 µM [%]
CC(C)(C)OC(=O)NCCC(=O)N(CCC#N)Cc1ccco1 | 3.12
CCc1noc(CN(C)Cc2cc(Br)ccc2OC)n1 | 3.91
CC(C)(C)Oc1ccc(CN)c(C(F)(F)F)c1 | 9.5
O=C(COC1CCCC1)NCCc1nc(-c2ccccn2)cs1 | 6.94
CCOC(=O)CNC(=O)c1scnc1C | 5.35
CCN(CC)Cc1ccc(CNC(=O)C(C)(C)n2cc(Br)cn2)cc1 | 33.6
Cc1nc(CN2CCN(C(=O)CCc3nc(C(C)(C)C)no3)CC2)cs1 | 3.64
Cc1ccc(CN(C)C(=O)Cn2nc(-c3ccc(F)cc3)oc2=O)cc1 | -20.6
NC(=O)COc1ccc(CNCc2c(F)cccc2F)cc1 | -5.03
O=C(c1cc(Cl)c2c(c1)OCCCO2)N(CC1CCOC1)C1CC1 (configuration not stated) | -4.09
N#Cc1nccnc1N1CCC(CSc2ccccc2)C1 (configuration not stated) | 0.957
CC(CC#N)N(C)Cc1ccccc1F (configuration not stated) | 10.4
CCC1CN(CC(=O)NCC(C)C)CCO1 (configuration not stated) | 14.4
Cn1cnc2c1CCN(Cc1ccc(Cl)c3cccnc13)C2 | 10.6
O=C1CN(C(=O)CN(CC2CCC2)CC(F)(F)F)CCN1 | 0.821
O=C(c1occc1CN1C(=O)Cc2ccccc21)N1CC(O)C1 | -4.43
CCN(C(=O)CCCOC)C(c1ccc(Cl)cc1)c1ccccn1 (configuration not stated) | -7.25
CC(c1ccccc1)N(C)C(=O)CNCCn1cccn1 (configuration not stated) | 4.58
COCCN1CCN(Cc2nc(-c3ccoc3)no2)CC1 | 16
Cc1cccc(C(=O)N2C[C@H](NS(C)(=O)=O)[C@@H]3OCCC[C@@H]32)n1 | -77.4
Cc1cc(CN2CCC(c3cc(Cc4ccccc4)n[nH]3)CC2)[nH]n1 | 7.54

Structure (SMILES) | cytotoxicity at 10 µM [%]
COCCN1C[C@H](NC(=O)CCC(F)(F)F)[C@@H](C(C)C)C1 | 5.25
O=C(NC1CCc2ccccc2C1)C1CCN(Cc2ccco2)CC1 (configuration not stated) | -0.339
Cc1cc(C)c2c(N3CCCN(C(=O)C4CCC4)CC3)ncnc2n1 | -10.7
CC(=O)Nc1ccc(CNCc2cccnc2N(C)C)cc1 | -7.49
CC(=O)c1ccc(N2CCC3(CCC(=O)N(CCCO)C3)CC2)nc1 | 4.81
CC(C)[C@@H]1CN(c2ccc(F)cn2)C[C@H]1NS(C)(=O)=O | 3.69
Cn1ncc2c(N3CCC(F)(F)CC3)nc(-c3ccncc3)nc21 | 9.74
O=C(O)C1(Cc2ccc(F)cc2F)CCCN(Cc2ccccn2)C1 (configuration not stated) | 7.65
COc1ccccc1-n1nc(-c2ccco2)n(CC(N)=O)c1=O | 0.5
COCC(=O)N[C@H]1C[C@@H](C(=O)NCCc2cccc(Cl)c2)N(C)C1 | 1.72
CC(C)n1cnnc1Cn1c(=O)cnc2ccccc21 | -4.04
COc1ccc(-c2cc(CN)ccc2F)c(OC)c1OC | 1.91
CN(C)[C@H]1CCCCN(C(=O)c2cccc(N3CCS(=O)(=O)CC3)c2)C1 | 2.45
Cc1ccc2c(C(=O)N(C)C)cc(-c3cnn(CCO)c3)nc2c1C | 3.69
COCc1ncc(CN2CC[C@@](O)(COC)C(C)(C)C2)cn1 | -2.79
Cc1nc(C)n(CC2CCCN(Cc3cccc(F)c3F)C2)n1 (configuration not stated) | -10.3
CC(C(=O)NCc1ccc(N2CCCCCC2)nc1)n1cncn1 (configuration not stated) | -11.2
CCNC(=O)CN1CCN(Cc2nc3c(F)cccc3n2CC)CC1 | -11.5
CN1CCOC(CNCc2cccc(OC(F)(F)F)c2)C1 (configuration not stated) | -12
CC1CN(C)CCN1C(=O)c1cnc2c(cnn2C2CCCC2)c1 (configuration not stated) | -12.8
CCN1CCC(NC(=O)CN2CCCC2Cn2nc(C)nc2C)CC1 (configuration not stated) | -12.7

Structure (SMILES) | cytotoxicity at 10 µM [%]
CC(C)c1nnc2n1CCN(C(=O)c1ccnc(-n3ccnc3)c1)C2 | -29
Cc1nc(-c2ccccc2)n(CC(=O)NC(C)C)n1 | -14.1
COc1ccc(CNC(=O)Nc2cccnc2N2CCCC2)cc1OC | -24.6
CC(=O)Nc1nc(CN(C)C2CCCN(c3cccnn3)C2)cs1 (configuration not stated) | -11.1
COC(=O)C(NC(=O)c1ccco1)c1cc(F)ccc1F (configuration not stated) | -11.5
COc1cc(C(=O)N(C2CC2)C2CC(=O)NC2=O)ccc1C (configuration not stated) | -3.58
Cc1nc(C)n(CC2CCCN2CCOc2ccc(C#N)cc2)n1 (configuration not stated) | -10.1
CC(NC(=O)NCCCn1cncn1)c1ccccc1Cl (configuration not stated) | 3.01
Cc1nc(C(=O)N2CCCC(n3cncn3)C2)cs1 (configuration not stated) | 5.7
O=C1CCC2(CCC(NCc3ccc4c(c3)OCO4)CC2)N1 (configuration not stated) | 1.97
COCCNC(=O)[C@H]1C[C@H]2OCC[C@H]2N(Cc2ccoc2)C1 | -75.7
O=C(CC1CCCC1)N1CCn2cc(Cn3cccn3)nc2C1 | -75.4
O=C(c1ccoc1)N1CC[C@@H]2O[C@@H](COCCN3CCCC3)CC[C@@H]21 | -89.7
COCC(=O)N1CCn2c(CN3CCN(C)CC3)cnc2C1 | -70
Cc1ccc2c(n1)N(Cc1cccnc1)CCN(C(=O)C1CC1)C2 | -61.7
CCc1ccc(CN2CC[C@H]3[C@H]2CC(=O)N3Cc2cccc(C)n2)o1 | -2.19
Cc1noc(CN2C[C@@H]3CC[C@H]2CN(C2Cc4ccccc4C2)C3)n1 | 3.3
COc1ccc(-n2cc3nc(N4CCCC4)[nH]cc-3c2=O)cc1Cl | 11.6
COC(=O)Cn1c(=O)[nH]c2cn(-c3ccc(F)cc3)c(=O)n21 | 1.09
